GSTO1 counter – inhibitors of recombinant GSTO1, primary screen, counter-screen for RBBP9 inhibitor project, biochemical, fluorescence polarization; activity-based probe fluorescence polarization; inhibition, % at 5.96 µM; AID 1974, 2009; 300,000 tested, 1.1% active; Glutathione S-transferase omega-1 (Homo sapiens), P78417;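 active means inhibition above the campaign mean inhibition plus 3 SD, cut at about 35% in these data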;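 further: 0% = GSTO1-1 with DMSO and 100% = wells lacking GSTO1-1 enzyme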
Target sequence (P78417 whole entry, looked up): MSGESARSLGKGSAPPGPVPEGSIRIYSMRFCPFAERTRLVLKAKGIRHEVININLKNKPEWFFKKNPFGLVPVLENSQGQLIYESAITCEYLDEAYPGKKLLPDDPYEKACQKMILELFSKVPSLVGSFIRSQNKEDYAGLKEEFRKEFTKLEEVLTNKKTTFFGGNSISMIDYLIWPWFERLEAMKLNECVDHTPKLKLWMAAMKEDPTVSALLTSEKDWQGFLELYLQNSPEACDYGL
PRMT1 inh – PRMT1 methyltransferase inhibitors, primary screen, biochemical, fluorescence polarization; recombinant PRMT1, activity-based probe fluorescence polarization; inhibition, % at 2.79 µM; 370,000 tested, 1.3% active; Protein arginine N-methyltransferase 1 (Homo sapiens), Q99873;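 active means inhibition above about 21% made by adding two undisclosed values, limit read from the data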
Target sequence (Q99873 whole entry, looked up): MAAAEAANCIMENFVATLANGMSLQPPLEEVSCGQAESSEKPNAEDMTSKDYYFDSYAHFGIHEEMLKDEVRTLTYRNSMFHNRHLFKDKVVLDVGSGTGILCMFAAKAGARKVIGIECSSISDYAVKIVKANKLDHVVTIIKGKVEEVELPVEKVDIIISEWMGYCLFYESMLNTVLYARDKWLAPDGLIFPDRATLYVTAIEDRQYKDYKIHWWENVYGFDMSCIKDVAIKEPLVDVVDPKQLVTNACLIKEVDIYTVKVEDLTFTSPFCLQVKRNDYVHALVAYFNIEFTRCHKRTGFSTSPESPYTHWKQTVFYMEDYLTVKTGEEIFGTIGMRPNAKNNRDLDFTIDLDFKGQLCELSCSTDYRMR
Fam108B inh – mouse Fam108B serine hydrolase inhibitors, primary screen, counter-screen for RBBP9 inhibitor project, biochemical, fluorescence polarization; recombinant Fam108B, FP-Rh probe fluorescence polarization; inhibition, % at 9.51 µM; 300,000 tested, 0.33% active; AID 1947, 2009;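 active means inhibition above the screen mean inhibition plus 3 SD, computed separately per campaign, cut at about 18% in these data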;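 further: inhibitors lower polarization as less probe binds the enzyme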
PAD4 inh – human PAD4 inhibitors, primary screen, biochemical, fluorescence polarization, 1536-well format; inhibition, % at 6.36 µM; AID 485272, 2010; Protein-arginine deiminase type-4 (Homo sapiens), Q9UM07; 330,000 tested, 0.41% active; recombinant PAD4, RCA probe fluorescence polarization;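 active means percent inhibition above a cutoff equal to the mean of all tested compounds plus 3 SD, cut at about 15% in these data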;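 further: 0% = PAD4 with RCA probe and DMSO and 100% = probe without PAD4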
PME-1 inh – PME-1 inhibitors via competitive probe labeling, primary screen, biochemical, fluorescence polarization, FP-Rh probe, HTS | AID 2130, 2009 | 320,000 tested, 0.53% active | inhibition, % at 5.9 µM | recombinant PME-1;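 active means inhibition above the campaign mean of all compounds plus 3 SD, cut at about 26% in these data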;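 further: competitive labeling of PME-1 active site by serine hydrolase directed probe; 0% = PME-1 with DMSO and 100% = wells lacking PME-1 enzyme; inhibitors block probe labeling so polarization falls and inhibition rises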
RBBP9 inhibitor – human RBBP9 inhibitors, primary screen, biochemical, fluorescence polarization, FP-Rh probe, HTS. AID 1515, 2009. recombinant RBBP9. Serine hydrolase RBBP9 (Homo sapiens), O75884. inhibition, % at 7.94 µM. 220,000 tested, 0.2% active;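 active means inhibition above the campaign mean of all tested compounds plus 3 SD, cut at about 14% in these data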;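 further: plate controls were DMSO wells with RBBP9 for no effect and wells lacking RBBP9 protein for full effect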
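System: RBBP9 protein / Buffer or medium: Tris/NaCl buffer pH 8.0 with 0.1% Pluronic / Probe or stimulus: Serine-hydrolase probe FP-Rh, 375 nM pre-mixing / Dosing: 7.94 µM single dose, 0.794% DMSO / Times: enzyme-compound preincubation 30 min, then probe labeling 45 min, 25 °C / Technique: fluorescence polarization (mP), excitation 525 nm, emission 598 nm / Replication: singlicate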
* hit, by the source's call; . = not tested or not shown. An excerpt weighted towards active compounds, which were near 2.3% of everything screened.

SMILES | GSTO1 counter | PRMT1 inh | Fam108B inh | PAD4 inh | PME-1 inh | RBBP9 inhibitor
COc1ccc(C(C)=O)cc1CSc1nnc(-c2ccncc2)o1 | 3 | -1 | 1 | 6 | 0 | .
COc1ccc(C2=NN(C(=O)COc3ncnc4ccccc34)C(c3ccco3)C2)cc1 (centres undefined) | 10 | -1 | 2 | -1 | -3 | -1
O=C1NN(c2ccccc2)C(=O)/C1=C\c1ccccc1OCC(=O)N1CCOCC1 | 16 | 21* | 5 | 12 | -2 | -4
COc1cc2c(cc1NC(=O)CSc1nnc(-c3cnccn3)n1-c1ccc(C)cc1)oc1ccccc12 | . | 1 | . | . | . | .
[O-]/C(=C(\C(=S)Nc1cccc2ccccc12)[n+]1ccccc1)c1cccs1 | 37* | 0 | 12 | 11 | 7 | -6
COCCN=C1NC(=O)C(CC(=O)Nc2cccc(Cl)c2C)S1 (centres undefined) | 6 | 24* | 0 | -2 | -1 | -10
CC(C)(C)c1ccc(CN2N=Nc3ccccc3S2(=O)=O)cc1 | 0 | 6 | -3 | -1 | 3 | -4
C[C@H](NC(=O)[C@@H]1CSC2c3ccccc3C(=O)N21)C(=O)NCCc1ccc(F)cc1 (some centres undefined) | -1 | 25* | -1 | -1 | 1 | .
O=C(OCc1ccccc1)Oc1cncc(C(=O)O)c1 | 35* | -2 | -5 | -1 | 1 | -6
Cc1nc2ccccc2n1/N=C/c1ccc([N+](=O)[O-])o1 | 37* | 2 | 1 | -6 | 1 | -1
COC(=O)c1cc(OC)nc(OC)c1 | 1 | 3 | -4 | 3 | 2 | -2
O=C(O)c1ccc(CSc2nnc(-c3ccco3)o2)cc1 | -2 | -1 | -1 | -1 | 0 | -10
Cc1ccc(NC(=O)c2sc3nc(N4CCOCC4)c4c(c3c2N)CC(C)(C)OC4)cc1 | 12 | 22* | 1 | -3 | 4 | .
Cc1ccccc1OCc1nnc(SCC(=O)NCc2ccccc2)n1C | 6 | -2 | 10 | 6 | 0 | -7
NC(=O)C1CCN(C2=C(NS(=O)(=O)c3ccccc3)C(=O)c3ccccc3C2=O)CC1 | 12 | -1 | 0 | -5 | 2 | -5
CCOc1ccc(NC(=O)/C=C/c2ccccc2)c([N+](=O)[O-])c1 | 1 | 0 | 1 | -2 | -4 | 3
COc1ccc(NC(=O)C2CCN(C(=O)c3cccs3)CC2)cc1OC | -3 | 3 | 2 | 1 | 32* | -1
S=c1[nH]nc(-c2n[nH]c3c2CCC3)n1N=Cc1ccco1 | . | 12 | . | . | . | .
Fc1cccc2sc(Nc3nc4cc5c(cc4s3)OCCO5)nc12 | 3 | 0 | 10 | 0 | 67* | -4
CCCC1(C(=O)OCC)NC(c2ccc(OC)cc2OC)C2C(=O)N(c3ccccc3)C(=O)C21 (centres undefined) | 8 | -3 | -2 | -1 | 3 | 8
COc1cc(C(Nc2ccc3c(c2)OCO3)C(=O)NC2CCCCC2)cc(OC)c1OC (centres undefined) | -1 | 25* | 0 | -7 | 5 | -3
CCOC(=O)c1sc(NC(=O)c2cc(-c3ccc(C)cc3)nc3ccccc23)c(C#N)c1C | -1 | 6 | 9 | 1 | -1 | -9
Cc1cc2c(C)cc(=O)[nH]c2cc1NC(=O)CCl | 71* | 13 | 1 | -2 | -1 | 1
Cc1oc(-c2ccc(Cl)cc2)cc1C(=O)N1CCC1(C)C(=O)O (centres undefined) | . | 23* | . | . | . | .
CCCN1CCC(=O)N(CCSc2ccccc2)CC1 | 3 | -2 | 4 | 8 | 0 | .
SMILES | GSTO1 counter | PRMT1 inh | Fam108B inh | PAD4 inh | PME-1 inh | RBBP9 inhibitor
COc1ccc(OC)c(NC(=O)Nc2nnc(N3CCC(C)CC3)s2)c1 | 3 | 1 | 2 | -2 | 29* | -11
Nc1cc(-c2cccc([N+](=O)[O-])c2)[nH]n1 | 2 | -4 | 2 | -2 | -1 | -7
COCC#Cc1ccc2c(c1)O[C@@H](CN(C)C(=O)Nc1ccc(OC)cc1)[C@H](C)CN([C@H](C)CO)S2(=O)=O | . | 1 | . | . | . | .
O=C(O)C1Nc2c(C(=O)N3CCOCC3)cccc2C2C=CCC12 (centres undefined) | 36* | . | 4 | -12 | -16 | -1
Cc1ccc(NCc2ccc(O)c3ncccc23)cc1 | 8 | 5 | -1 | -8 | 2 | 6
O=[N+]([O-])c1ccc(N=Nc2c(Cl)cc(O)cc2Cl)cc1 | 57* | 1 | 17 | 16* | 24 | -2
O=C1CC(=O)N(Cc2ccco2)C(=O)N1 | 37* | 22* | 7 | -4 | -6 | 1
O=C(CCl)N(C/C=C/c1ccccc1)c1ccc2c(c1)OCCO2 | 93* | 4 | 4 | -1 | 2 | -2
O=C1OC[C@@H]2CCCN2C(=O)[C@H](CC(=O)N(CCO)Cc2ccccc2)C/C=C\CC[C@H]1Cc1ccc(F)cc1 | . | -2 | . | 1 | . | .
N#Cc1c(N)n(-c2ccccc2)c(=O)c2cc([N+](=O)[O-])ccc12 | 2 | -1 | 2 | -2 | 2 | -1
CCOc1ccccc1/C=C(\C#N)C(=O)Nc1cccc(C(=O)O)c1 | -9 | -6 | 0 | -7 | 142* | -6
O=C(/C=C\c1ccco1)c1ccc(NC(=O)c2ccco2)cc1 | -15 | 19 | -17 | -8 | -18 | -12
COC(=O)[C@]1(C)N[C@H](c2ccc(-c3cccc(Cl)c3)c(OC)c2)[C@@H]2C(=O)N(C)C(=O)[C@@H]21 | . | 2 | . | 3 | . | .
COc1ccc2[nH]c3c(c2c1)CCNC3c1ccc([N+](=O)[O-])o1 (centres undefined) | -36 | 23* | 9 | 1 | 6 | .
CCN1C(=O)CC(NCc2ccc3c(c2)OCO3)C1=O (centres undefined) | -2 | 3 | 2 | 0 | -2 | -4
O=C(NCC1(c2ccccc2)CCCC1)c1ccco1 | 0 | 2 | 1 | -6 | 1 | -8
Cc1ccc(S(=O)(=O)N2CCOCC2)cc1NC(=O)CSc1nc(N)cc(=O)[nH]1 | -1 | 23* | -4 | -1 | 1 | 9
CC(C)(C)NC(=O)C(c1cccc2ccccc12)n1c(=O)c(-c2ccco2)nc2ccccc21 (centres undefined) | . | 22* | . | . | . | .
O=C(CCn1cccc1)Nc1ccccc1F | 4 | 3 | 2 | -5 | 1 | 4
COC(=O)[C@]12CCCCC=C1N(Cc1ccc(Cl)cc1Cl)C(=O)[C@H](CC(=O)NCc1cccs1)C2 | . | 5 | . | . | . | .
COc1ccc(C2C=C(C)Nc3nc4ccccc4n32)cc1 (centres undefined) | -2 | -3 | 2 | -5 | -3 | -1

Screens: PubChem, The Scripps Research Institute Molecular Screening Center
